This passage reports IC50, Ratio and Activity results from ChEMBL document CHEMBL1148136, “Induction of quinone reductase by withanolides” (J Nat Prod, 2002).

The nature of data set [1]: Growth inhibition of mouse Hepa-1c1c7 cells by crystal violet staining. The data set is classed as cell-based. The conditions noted are these: for IC50: Mus musculus, Hepa-1c1c7; for Activity: mouse, hepa-1c1c7. An outline of the steps: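 Hepa 1c1c7 cells seeded at 4000 cells/mL and grown 24 h at 37 °C, then medium changed. Compounds added in 10% DMSO, serially diluted over 0.15-20 µg/mL, and exposed 48 h. Viability read by crystal violet staining at 595 nm. IC50 taken as the half-maximal inhibitory concentration of cell viability.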

The nature of data set [2]: Chemoprevention index, ratio of IC50 for mouse Hepa-1c1c7 cells to drug level required to double specific quinone reductase activity in mouse Hepa-1c1c7 cells. The data set is classed as functional. An outline of the steps:
(§1)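 Hepa 1c1c7 cells seeded at 4000 cells/mL, grown 24 h at 37 °C under CO2, then medium changed. Compounds added in 10% DMSO, serially diluted over 0.15-20 µg/mL, and incubated a further 48 h. QR measured as NADPH-dependent, menadiol-mediated MTT reduction to formazan. Protein by crystal violet at 595 nm in duplicate plates. Specific activity expressed relative to solvent control. CD = concentration giving 2-fold activity, CQ = 4-fold. CI = IC50/CD or IC50/CQ.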

A short description of data set [3]: Chemoprevention index, ratio of IC50 for mouse Hepa-1c1c7 cells to drug level required to induce 4-fold increase in quinone reductase activity in mouse Hepa-1c1c7 cells. The data set is classed as functional. An outline of the steps:
as §1

Molecules are shown by their SMILES. A value given as a limit tells only on which side of the number the result lay.

Broadly, the IC50 is the point on the concentration scale where inhibition reaches its midpoint. Read a high IC50 as lower potency. Compound `CC(=O)O[C@H]1C=CC(=O)[C@@]2(C)C1=C[C@H](OC(C)=O)[C@@H]1[C@@H]2CC[C@]2(C)[C@@H]([C@@](C)(O)[C@H]3CC(C)=C(C)C(=O)O3)CC[C@@H]12` registered a half-inhibitory concentration (IC50) in data set [1] of 0.81 µM. Further, the Ratio in data set [2] was more than 3. The like results for `CC(=O)O[C@@H]1[C@H]2[C@@H]3CC[C@H]([C@@](C)(O)[C@H]4CC(C)=C(C)C(=O)O4)[C@@]3(C)CC[C@@H]2[C@@]2(C)C(=O)C=C[C@H](OC(C)=O)[C@]23O[C@H]13` were, in that order, 0.33 µM and 1.3. Take `CC(=O)O[C@H]1C=CC(=O)[C@]2(C)[C@H]3CC[C@]45C(=O)O[C@@](C)([C@H]6C[C@H](C)[C@@H](C)C(=O)O6)[C@H]4CC[C@H]5[C@@H]3C[C@H]3O[C@]132`: the IC50 in data set [1] is 0.42 µM. Further, the Ratio in data set [2] and in data set [3] was more than 1.5 throughout. `CC1=C(C)C(=O)O[C@@H]([C@](C)(O)[C@H]2CC[C@H]3[C@@H]4[C@@H](O)C=C5[C@@H](O)C=CC(=O)[C@]5(C)[C@H]4CC[C@]23C)C1`: in data set [1], the IC50 was determined as 1.66 µM. In addition, the Ratio is 3.5 in data set [2] and 0.62 in data set [3]. Regarding `CC(=O)C1=CC[C@H]2[C@@H]3[C@@H]4O[C@@H]4[C@@]4(O)CC=CC(=O)[C@]4(C)[C@H]3CC[C@]12C`, the IC50 in data set [1] was more than 58.4 µM. Also, in data set [2], the Ratio is recorded as more than 1.7. `CC1=C(C)C(=O)O[C@@H]([C@@H](C)[C@H]2[C@@H](O)C[C@H]3[C@@H]4C[C@H]5O[C@]56[C@@H](O)C=CC(=O)[C@]6(C)[C@H]4CC[C@]23C)C1` gave an IC50 in data set [1] of 0.66 µM. Also, the Ratio in data set [2] is listed as more than 2.1; in data set [3], 1.3. Taken in the same sequence, the figures for `CC1=C(C)C(=O)O[C@@H]([C@](C)(O)[C@H]2CC[C@H]3[C@@H]4C[C@H]5O[C@]56[C@@H](O)C=CC(=O)[C@]6(C)[C@H]4CC[C@]23CO)C1` were 1.93 µM, 7.2 and 3.5. `CC1=C(C)C(=O)O[C@@H]([C@](C)(O)[C@H]2CC[C@H]3[C@@H]4[C@@H](O)[C@H]5O[C@]56[C@@H](O)C=CC(=O)[C@]6(C)[C@H]4CC[C@]23C)C1`: in data set [1], it took 1.27 µM to reach half-maximal inhibition (IC50). Also, in data set [2], the Ratio came out at 2.5.

For `CC(=O)O[C@H]1C=CC(=O)[C@]2(C)[C@H]3CC[C@]45C(=O)O[C@@](C)([C@H]6CC(C)=C(C)C(=O)O6)[C@H]4CC[C@H]5[C@@H]3C[C@H]3O[C@]132`, the IC50 in data set [1] amounted to 0.57 µM. Further, the Ratio in data set [2] and in data set [3] was more than 2 in each case. In the case of `CC(=O)O[C@@H]1O[C@@](C)([C@H]2CC(C)=C(C)C(=O)O2)[C@H]2CC[C@H]3[C@@H]4CC=C5[C@@H](OC(C)=O)C=CC(=O)[C@]5(C)[C@H]4CC[C@]123`, 5.1 µM corresponded to half-maximal inhibition in data set [1] (IC50). Turning to `C[C@H]1C[C@H]([C@](C)(O)[C@H]2CC[C@H]3[C@@H]4C[C@H]5O[C@]56[C@@H](O)C=CC(=O)[C@]6(C)[C@H]4CC[C@]23C)OC(=O)[C@@H]1C`, in data set [1], the half-maximal inhibitory concentration (IC50) was found to be 5.5 µM. The Ratio in data set [2] was determined as 7.8; in data set [3] it was 1.4. `CC1=C(C)C(=O)O[C@@H](/C(C)=C2\[C@@H](O)C[C@H]3[C@@H]4[C@@H]5O[C@@H]5[C@@]5(O)CC=CC(=O)[C@]5(C)[C@H]4CC[C@]23C)C1` [EXODECONOLIDE A]: the IC50 in data set [1] was more than 42.7 µM. The Ratio in data set [2] is given as more than 2.7. The like results for `CC1=C(C)C(=O)O[C@@H](/C(C)=C2\[C@H](O)C[C@H]3[C@@H]4[C@@H]5O[C@@H]5[C@@]5(O)CC=CC(=O)[C@]5(C)[C@H]4CC[C@]23C)C1` [EXODECONOLIDE B] were, in that order, more than 42.7 µM and more than 2.6.

`CC1=C(C)[C@]2(OC1=O)[C@H](O)[C@@H](C)[C@]1(O)CC[C@H]3[C@@H]4C[C@@H](O)[C@@]5(Cl)CC=CC(=O)[C@]5(C)[C@H]4C[C@@]2(O)[C@@]31C` [JABOROSALACTONE 10] registered a concentration for half-maximal inhibition (IC50) in data set [1] of more than 38 µM. For the same compound, the Ratio in data set [2] is listed as more than 5.2. The like results for `CO[C@]12CC=CC(=O)[C@]1(C)[C@H]1C[C@@]3(O)[C@@]4(C)[C@@H](CC[C@@]4(O)[C@H](C)[C@@H](O)[C@]34OC(=O)C(C)=C4C)[C@@H]1C[C@H]2O` [JABOROSALACTONE 12] were, in that order, more than 39 µM and more than 4.2. For `CC1=C(CO)C(=O)O[C@@H]([C@@H](C)[C@H]2CC[C@H]3[C@@H]4C[C@@H](O)[C@@]5(O)CC=CC(=O)[C@]5(C)[C@H]4CC[C@]23C)C1` [JABOROSALACTONE D], the IC50 in data set [1] is more than 42.3 µM. Besides, the Ratio in data set [2] is recorded as more than 1.7. With `CC1=C(C)C(=O)O[C@@H]([C@@H](C)[C@@]2(O)CC[C@H]3[C@@H]4C[C@H]5O[C@]56CC=CC(=O)[C@]6(CO)[C@H]4CC[C@@]32C)C1` [JABOROSALACTONE L], the Activity entry in data set [1] is on record as “Not Active”. Turning to `CC1=C(C)C(=O)O[C@@H]([C@@H](C)[C@@]2(O)CC[C@H]3[C@@H]4C[C@H]5O[C@]56CCCC(=O)[C@]6(CO)[C@H]4CC[C@@]32C)C1` [JABOROSALACTONE O], the IC50 in data set [1] is more than 42.3 µM. Besides, the Ratio in data set [2] is more than 27.8.

`CC1=C(C)C(=O)O[C@@H]([C@@H]2CO[C@@]3(O)C[C@H]4[C@@H](C[C@@H](O)[C@@]5(O)CC=CC(=O)[C@]45C)[C@@H]4CC[C@]2(O)[C@]43C)C1` [JABOROSALACTONE S]: in data set [1], the IC50 is more than 39.8 µM.

For the compound `C[C@@H](c1ccc2c(c1)CC[C@H]1[C@H]2C[C@@H]2O[C@@]23CC=CC(=O)[C@]13C)[C@@H]1C[C@@H]2O[C@@H]2[C@H](O)O1` [SALPICHROLIDE A], the half-maximal inhibitory concentration (IC50) in data set [1] was more than 42.9 µM. Moreover, in data set [2], the Ratio was more than 4. The like results for `C[C@@H](c1cc(O)c2c(c1)CC[C@H]1[C@H]2C[C@@H]2O[C@@]23CC=CC(=O)[C@]13C)[C@@H]1C[C@@H]2O[C@@H]2[C@H](O)O1` [SALPICHROLIDE G] were, in that order, more than 42.9 µM and more than 3.7. Regarding `C[S+]([O-])CCCCN=C=S` (configuration not stated) [SULFORAPHANE], the Ratio in data set [2] was 23.9; in data set [3], 1.1.

In data set [1], `CC1=C(C)C(=O)O[C@@H]([C@@H](C)[C@H]2CC[C@H]3[C@@H]4[C@@H]5O[C@@H]5[C@@]5(O)CC=CC(=O)[C@]5(C)[C@H]4C[C@H](O)[C@]23C)C1` [WITHAFEROXOLIDE] came in with an IC50 of more than 42.5 µM. In data set [2], the Ratio was more than 2.9. For the compound `CC1=C(C)C(=O)O[C@@H]([C@](C)(O)[C@H]2CC[C@H]3[C@@H]4[C@@H]5O[C@@H]5[C@@]5(O)CC=CC(=O)[C@]5(C)[C@H]4CC[C@]23C)C1` [WITHANOLIDE A], the 50% inhibitory concentration (IC50) in data set [1] was more than 42.5 µM.

For the compound `CC1=C(C)C(=O)O[C@@H]([C@@H](C)[C@@]2(O)CC[C@H]3[C@@H]4[C@@H]5O[C@@H]5[C@@]5(O)CC=CC(=O)[C@]5(C)[C@H]4CC[C@@]32C)C1` [WITHANONE], in data set [1], the Activity entry was “Not Active”. As to `CC1=C(C)C(=O)O[C@@H]([C@]2(C)OC(O)[C@]34CC[C@H]5[C@@H](C[C@H]6O[C@]67[C@@H](O)C=CC(=O)[C@]57C)[C@@H]3CC[C@H]24)C1` (some centres not stated) [WITHAPHYSALIN F], the half-inhibitory concentration (IC50) in data set [1] stood at 4.15 µM. For the compound `CC1=C(C)C(=O)O[C@@H]([C@]2(C)OC(O)[C@]34CC[C@H]5[C@@H](CC=C6[C@@H](O)C=CC(=O)[C@@]65C)[C@@H]3CC[C@H]24)C1` (some centres not stated) [WITHAPHYSALIN G], 9.83 µM corresponded to half-maximal inhibition in data set [1] (IC50). Moreover, the Ratio in data set [2] was 19.3.

Take `CO[C@@H]1O[C@@](C)([C@H]2CC(C)=C(C)C(=O)O2)[C@H]2CC[C@H]3[C@@H]4CC=C5[C@@H](O)C=CC(=O)[C@]5(C)[C@H]4CC[C@]123` [WITHAPHYSALIN H]: in data set [1], half-maximal inhibition (IC50) was put at 5.21 µM. The Ratio in data set [2] is recorded as 10.

Turning to `CO[C@H]1O[C@@](C)([C@H]2CC(C)=C(C)C(=O)O2)[C@H]2CC[C@H]3[C@@H]4CC=C5[C@@H](O)C=CC(=O)[C@]5(C)[C@H]4CC[C@]123` [WITHAPHYSALIN I], the concentration for half-maximal inhibition (IC50) in data set [1] stood at 5.27 µM. Also, the Ratio in data set [2] is recorded as 5.1. Taken in the same sequence, the figures for `CC1=C(C)C(=O)O[C@@H]([C@]2(C)OC(=O)[C@]34CC[C@H]5[C@@H](CC=C6[C@@H](O)C=CC(=O)[C@@]65C)[C@@H]3CC[C@H]24)C1` [WITHAPHYSALIN J] were 11 µM and 28.1. As to `CO[C@@H]1O[C@@](C)([C@H]2CC(C)=C(C)C(=O)O2)[C@H]2CC[C@H]3[C@@H]4CC=C5C(=O)C=CC(=O)[C@]5(C)[C@H]4CC[C@]123` [WITHAPHYSALIN K], half-maximal inhibition in data set [1] (IC50) required 7.29 µM.

In turn, `CO[C@H]1O[C@@](C)([C@H]2CC(C)=C(C)C(=O)O2)[C@H]2CC[C@H]3[C@@H]4CC=C5C(=O)C=CC(=O)[C@]5(C)[C@H]4CC[C@]123` [WITHAPHYSALIN L] registered a half-inhibitory concentration (IC50) in data set [1] of 0.65 µM.
